Experimental data: ChEMBL document CHEMBL1142721, “Nanomolar inhibitors of CNS epinephrine biosynthesis: (R)-(+)-3-fluoromethyl-7-(N-substituted aminosulfonyl)-1,2,3,4-tetrahydroisoquinolines as potent and highly selective inhibitors of phenylethanolamine N-methyltransferase1” (J Med Chem, 2005)

What follows are molecules tested against T1, Alpha-2A adrenergic receptor (Rattus norvegicus, UniProt P22909) (assay: In vitro binding affinity against rat Alpha-2 adrenergic receptor using [3H]clonidine).
T1 sequence (P22909 whole entry): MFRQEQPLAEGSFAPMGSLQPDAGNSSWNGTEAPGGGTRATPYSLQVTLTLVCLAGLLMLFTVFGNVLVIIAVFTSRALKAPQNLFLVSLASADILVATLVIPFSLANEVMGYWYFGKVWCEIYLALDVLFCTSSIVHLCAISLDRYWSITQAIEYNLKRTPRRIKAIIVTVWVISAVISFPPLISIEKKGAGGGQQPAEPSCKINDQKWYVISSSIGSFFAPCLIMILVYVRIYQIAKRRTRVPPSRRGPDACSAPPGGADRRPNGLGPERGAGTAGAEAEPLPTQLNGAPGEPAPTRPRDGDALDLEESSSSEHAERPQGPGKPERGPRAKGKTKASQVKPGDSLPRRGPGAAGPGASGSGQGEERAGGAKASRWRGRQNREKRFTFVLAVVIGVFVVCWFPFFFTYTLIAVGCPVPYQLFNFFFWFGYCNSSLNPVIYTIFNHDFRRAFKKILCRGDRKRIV
In short: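 Rat cortex membranes (male Sprague-Dawley) washed by three 50 000 × g spins in ice-cold 50 mM Tris/HCl pH 7.7. Incubated with [3H]clonidine at 2.0 nM final, 25 °C, 30 min. Bound ligand recovered on GF/B filters and counted. Nonspecific binding set with 2 µM phentolamine. Quadruplicate, 5 concentrations over a 16-fold range. IC50 from log-probit analysis, converted by Ki = IC50/(1 + [clonidine]/KD).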
O=S(=O)(Nc1ccc(Cl)cc1)c1ccc2c(c1)CN[C@H](CF)C2 gave a Ki of 150 µM. Molecule O=S(=O)(Nc1ccc(Cl)cc1)c1ccc2c(c1)CN[C@@H](CF)C2 has a Ki of 140 µM. In the case of COCCCNS(=O)(=O)c1ccc2c(c1)CN[C@@H](CF)C2, the Ki is reported as 680 µM. CCNS(=O)(=O)c1ccc2c(c1)CN[C@@H](CF)C2 was tested, and the Ki was 550 µM. Work on O=S(=O)(NCCC(F)(F)F)c1ccc2c(c1)CN[C@@H](CF)C2 yielded a Ki of 670 µM. Molecule O=S(=O)(NCCC(F)(F)F)c1ccc2c(c1)CNC(CF)C2 (configuration not stated) has a Ki of 660 µM. Work on O=S(=O)(c1ccc2c(c1)CN[C@@H](CF)C2)N1CCSCC1 yielded a Ki of 200 µM. Molecule CCCNS(=O)(=O)c1ccc2c(c1)CN[C@@H](CF)C2 has a Ki of 570 µM. For NS(=O)(=O)c1ccc2c(c1)CN[C@@H](CF)C2, the Ki was 700 µM. Work on O=S(=O)(NCC(F)(F)F)c1ccc2c(c1)CN[C@@H](CF)C2 yielded a Ki of 1000 µM. For CCNS(=O)(=O)c1ccc2c(c1)CNC(CF)C2 (racemic), the Ki was 550 µM. Molecule COCCCNS(=O)(=O)c1ccc2c(c1)CNC(CF)C2 (racemic) has a Ki of 750 µM. Molecule O=S(=O)(NCC(F)(F)F)c1ccc2c(c1)CNC(CF)C2 (racemic) has a Ki of 1200 µM. Work on O=S(=O)(Nc1ccc(Cl)cc1)c1ccc2c(c1)CNC(CF)C2 (racemic) yielded a Ki of 140 µM. Work on O=S(=O)(c1ccc2c(c1)CNC(CF)C2)N1CCSCC1 (racemic) yielded a Ki of 190 µM. CCCNS(=O)(=O)c1ccc2c(c1)CNC(CF)C2 (racemic) gave a Ki of 610 µM. NS(=O)(=O)c1ccc2c(c1)CNC(CF)C2 (racemic) was tested, and the Ki was 680 µM.
